High-throughput results (PubChem)
Shown are actives, neighbours in structure and some others; about 2.3% of the full set was active somewhere.
PAX8 reporter – PAX8 transcriptional activity inhibition. RMG-I TPO-luciferase reporter, SteadyGlo, 24 h. inhibition, % at 12.6 µM. actives 1.2% (n = 360,000);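 active = mean replicate inhibition at least 60% with every replicate also reaching 60%; inconclusive = only one of the two criteria is met; inactive = mean below 60% and not all replicates reaching 60%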;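 note: luciferase light reporting Pax8 driven TPO promoter activity; plate controls were median of neutral control wells for no effect and mitoxantrone controls for full effect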
Glyco luc inh – blocks N-linked glycosylation in D54 reporter cells; actives 0.23% (n = 360,000); reporter increase, % at 12.5 µM; D54 ERlucT glycosylation luciferase reporter, 24 h; percent of 100 nM tunicamycin response;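 active = mean luciferase reporter signal, scaled so untreated is 0 and the glycosylation-blocking control 100, at or above a set limit in every replicate; inconclusive = mean reaches the limit but not every replicate does; inactive = mean below the limit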;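 note: luciferase carries N-glycosylation sites so blocking glycosylation raises the light; 0% = median of neutral control wells and 100% = median of 100 nM tunicamycin wells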
Rtt109 Vps75 – C. albicans Rtt109 histone acetyltransferase inhibition | Q5AAJ8 | inhibition, % at 34.9 µM | actives 0.16% (n = 330,000) | purified Rtt109/Vps75, ThioGlo CoA-SH fluorescence, 4 h;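 active = inhibition of at least 50% in every replicate; inconclusive = best replicate reaches 50% inhibition but some replicates fall short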
Target sequence (Q5AAJ8 whole entry, looked up): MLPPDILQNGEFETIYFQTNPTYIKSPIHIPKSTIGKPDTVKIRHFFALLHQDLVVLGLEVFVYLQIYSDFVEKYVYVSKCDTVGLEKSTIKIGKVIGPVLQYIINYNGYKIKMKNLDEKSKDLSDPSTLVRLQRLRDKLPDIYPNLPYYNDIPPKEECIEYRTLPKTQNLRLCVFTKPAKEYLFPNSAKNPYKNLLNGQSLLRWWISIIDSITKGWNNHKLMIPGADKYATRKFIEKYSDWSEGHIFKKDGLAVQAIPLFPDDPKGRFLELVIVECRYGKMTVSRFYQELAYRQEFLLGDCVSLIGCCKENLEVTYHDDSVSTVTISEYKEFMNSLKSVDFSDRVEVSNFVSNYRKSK
Arrestin-AP2 inh – human beta-arrestin and AP2 interaction inhibition; actives 0.31% (n = 340,000); AID 504490; FITC-arrestin peptide / GST-AP2 beads, flow cytometry; AP2 beta2 appendage carries R879A mutation; inhibition, % at 10 µM;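 active = inhibition above a set limit, near 3 SD of compounds lacking own fluorescence, cut at about 54% in these data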;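 note: plate controls were DMSO wells for no effect and 5 µM unlabelled arrestin peptide for full effect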
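System: GST-AP2 R879A glutathione beads; medium: PBS, Tween 20 0.05%, BSA 0.1%; reagent: fluorescein-tagged arrestin peptide at 50 nM final; schedule: pre-incubation 12 min, peptide binding 1 h, room temperature; detection: flow cytometry, FL1 (488/535 nm); read-out: inhibition as reduced fluorescein signal on beads, percent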
HIV Env fusion – inhibitors of HIV Env-mediated cell fusion; actives 1.1% (n = 360,000); AID 651610; inhibition, % at 12.3 µM; HeLa-JRFL Env/CEM21 cell fusion, luciferase;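 active = mean replicate inhibition score of at least 50 and every replicate individually at or above 50; inconclusive = only one of the two criteria met; inactive = mean below 50 and not all replicates reaching 50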;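 note: 0% = plate neutral controls and 100% = maraviroc near 300 nM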
PfHsp90 set2 – reduces growth (ATP signal) of yeast expressing P. falciparum Hsp90; S. cerevisiae expressing PfHsp90, BacTiter-Glo ATP, 48 h; yeast lacking PDR1 and PDR3 efflux regulators; inhibition, % at 9.4 µM; actives 0.32% (n = 310,000); AID 504621;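 active = every replicate shows inhibition above about 80%, whatever the replicate mean, limit read from the data; inconclusive = mean inhibition reaches the set limit but some replicate falls short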;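 note: 0% = DMSO neutral controls and 100% = 20 µM radicicol positive controls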
* marks the source's active call; other numbers are inactive results; ? = inconclusive; . = not tested or not shown; [ ] = another dose, or the depositor's remark.

SMILES	PAX8 reporter	Glyco luc inh	Rtt109 Vps75	Arrestin-AP2 inh	HIV Env fusion	PfHsp90 set2
CCOc1ccc(C(Nc2cccnc2)c2cc(Cl)c3cccnc3c2O)cc1 (stereo not drawn)	?	22	6	9	1	106*
COCCn1c(SCC(=O)NCCc2ccccc2)nc2c([nH]c3ccccc32)c1=O	.	.	-3	-14	.	-3
O=C(NC[C@@H]1N[C@@H](CO)[C@H]1c1ccc(C2=CCCCC2)cc1)c1cccc(F)c1	5	.	.	.	.	.
C[C@@]12C(=O)Nc3ccc(F)cc3C(=O)N1[C@H]1c3cc(Br)ccc3OC[C@@H]1[C@@H]2c1ccccc1	21	17	0	3	57*	-185
CC(C)COc1ccc(-c2nn(-c3ccccc3)cc2C(=O)Nc2nccs2)cc1	3	0	9	11	72*	-8
O=C(CCn1c(=O)c2ccccc2n(Cc2cccc([N+](=O)[O-])c2)c1=O)N1CCc2ccccc2C1	6	1	59*	16	34	3
Cc1cc(C)c(S(=O)(=O)N2CCC(C(=O)NCc3ccc(Cl)cc3Cl)CC2)c(C)c1	-6	-8	1	-2	-13	127*
COCC#Cc1ccc([C@H]2[C@H](CO)N3CCCCN(S(=O)(=O)c4ccc(OC)cc4)C[C@@H]23)cc1	2	.	.	.	.	.
C[C@H](CO)N1C[C@H](C)[C@H](CN(C)Cc2ccc(Cl)c(Cl)c2)OCCCC[C@H](C)Oc2ccc(NC(=O)Nc3ccccc3)cc2C1=O	100*	.	.	.	71*[16.7 µM]	.
CCc1nc2ccccc2c(C(=O)OCC(=O)Nc2cccc(S(=O)(=O)N3CCOCC3)c2)c1C	.	1	20	-9	100*	-25
COc1cc(/C=C2\SC(=Nc3ccccc3OC)NC2=O)ccc1O	71*	0	1	10	-16	-4
COc1cc(-c2cc(NC=O)c3ncc(-c4cccc(C(=O)N(C)C)c4)n3c2)cc(OC)c1OC	30	4	.	.	18	.
COc1cc2c(c(OC)c1OC)-c1ccc(OC)c(=O)cc1C(NC(=O)c1ccccc1)CC2 (stereo not drawn)	70*	11	-2	8	-65	-18
C#CCOc1nc(C)cc(C)c1S(=O)(=O)c1ccccc1C	-14	0	3	-4	4	-4
COCCn1c(SCC(=O)Nc2ccccc2OC)nc2c([nH]c3ccccc32)c1=O	20	0	-11	-6	92*	-10
O=C(CSC1CN(C(c2ccccc2)c2ccccc2)C1)N/N=C/c1ccc(Cl)cc1Cl	4	1	0	-5	65*	-1
COc1ccc(NC(=O)N(C)C[C@H]2Oc3c(NC(=O)Nc4ccccc4)cccc3C(=O)N([C@H](C)CO)C[C@H]2C)cc1	3	.	.	.	5[16.7 µM]	.
CCOc1cc(C(=O)Nc2ccc3c4c(cccc24)C(=O)N3CC)cc(OCC)c1OCC	-4	3	1	3	34	-35
C[C@H]1CN([C@@H](C)CO)C(=O)c2cccc(NS(=O)(=O)c3ccc(F)cc3)c2O[C@@H]1CN(C)Cc1ccc(-c2ccccc2)cc1	7	.	.	.	-28[16.7 µM]	.
CCOc1cc(/C=N/NC(=O)CN2CCOCC2)ccc1OCc1ccccc1	-15	-2	0	-1	-14	-6
COc1ccc(S(=O)(=O)Nc2ccc3c(c2)C(=O)N([C@H](C)CO)C[C@@H](C)[C@H](CN(C)C)OCCCC[C@@H](C)O3)cc1	-9	.	.	.	23[16.7 µM]	.
Cc1ccc(-c2nnc(N3CCN(C(=O)COc4ccccc4)CC3)c3ccccc23)cc1	.	-3	16	24	68*	-38
C[C@H](CO)N1C[C@H](C)[C@H](CN(C)Cc2ccc3c(c2)OCO3)Oc2ccc(NC(=O)Nc3cccc4ccccc34)cc2C1=O	94*	.	.	.	16[16.7 µM]	.
Cc1ccc(OCCNC(=O)C(=O)NCc2ccco2)cc1	19	26*	-19	-3	-83	-3
C[C@@H]1CN([C@@H](C)CO)C(=O)c2cc(NC(=O)Nc3ccc(C(F)(F)F)cc3)ccc2O[C@H]1CN(C)C(=O)Nc1ccc(C(F)(F)F)cc1	92*	.	.	.	8[16.7 µM]	.
SMILES	PAX8 reporter	Glyco luc inh	Rtt109 Vps75	Arrestin-AP2 inh	HIV Env fusion	PfHsp90 set2
COc1ccc(S(=O)(=O)N2CCCCN3[C@@H](CO)[C@H](c4ccc(C#CC(C)C)cc4)[C@@H]3C2)cc1	74*	.	.	.	.	.
CCc1nn2c(NCCCO)cc(C)nc2c1-c1ccc(F)cc1	-14	28*	5	-13	-44	0
COc1ccc2c3c([nH]c2c1)[C@@H](CO)N(C(=O)CN(C)C)CC31CN(CC2CCCC2)C1	-15	.	.	.	.	.
O=S(=O)(c1ccc(Cl)cc1)N1CCCN(c2nc3ccc(Cl)cc3s2)CC1	-7	-2	3	2	91*	2
Cc1ccc(S(=O)(=O)N2CCC(=O)N(C(COCc3ccccc3)Cc3ccccc3)CC2)cc1 (stereo not drawn)	17	-3	2	22	7	-5
Cc1cc(C)c(S(=O)(=O)N(C)CC(=O)N2CCCC2)c(C)c1	-4	34*	.	.	-22	.
Cc1ccc(C(=O)c2cc([N+](=O)[O-])ccc2N2CCOCC2)cc1	27	10	9	10	-20	-8
CCCCCOP(=O)(c1ccccc1)c1ccccc1	95*	-3	10	-8	.	-13
CC1(Cc2ccc(S(C)(=O)=O)cc2)C(=O)Nc2ccc(Cl)cc21 (stereo not drawn)	7	2	.	.	.	.
CC(OC(=O)c1ccc(S(C)(=O)=O)c([N+](=O)[O-])c1)C(=O)NC1C2CC3CC(C2)CC1C3 (stereo not drawn)	106*	-13	.	.	-57	.
CC(C)NC(=O)N(C)C[C@H]1OCCCC[C@H](C)Oc2ccc(NC(=O)Cc3ccccc3)cc2C(=O)N([C@@H](C)CO)C[C@H]1C	-1	.	.	.	19[16.7 µM]	.
N#Cc1c(Nc2ccccc2)s[nH]c1=O	-36	-3	111*	-11	6	-1
CC(C)NC(=O)Nc1ccc2c(c1)C(=O)N([C@@H](C)CO)C[C@H](C)[C@H](CN(C)C(=O)Nc1ccc(F)cc1)O2	-10	.	.	.	70*[16.7 µM]	.
C[C@@H]1CN([C@H](C)CO)C(=O)c2cccc(NC(=O)CCCCCC(=O)Nc3ccccc3N)c2O[C@@H]1CN(C)S(=O)(=O)c1cn(C)cn1	2	.	.	.	.	.
CC1CCN(c2ccccc2NC(=O)c2ccc([N+](=O)[O-])o2)CC1	13	6	-9	-15	6	-10
CC(C)c1ccc(NC(=O)NC(C)c2ccc3c(c2)OCO3)cc1 (stereo not drawn)	15	-2	58*	4	-2	-8
Cc1ccc(S(=O)(=O)Nc2ccc3c(c2)CC(=O)N([C@@H](C)CO)C[C@H](C)[C@@H](CN(C)C(=O)Nc2ccc(C(F)(F)F)cc2)O3)cc1	88*	.	.	.	17[16.7 µM]	.
COCCOC(=O)N1C(=O)[C@@]2(c3cc(C#Cc4ccc(OC)cc4)ccc31)[C@H](C(=O)NC[C@H](O)c1ccccc1)[C@H]1C(=O)O[C@H](c3ccccc3)[C@H](c3ccccc3)N1[C@@H]2c1ccc(O)cc1	.	.	.	.	-23[16.7 µM]	.
